What was measured:
Type in all cases: functional
Mus musculus [1] = assay: The effect on ataxia in mice following oral administration
Procedure, shortened: (§1)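 Observed at 0.5, 2, 5 and 24 h for ataxia (abnormal gait/imprecise movement), pupil diameter (dissecting microscope, 20×, micrometer), excitement (spontaneous running/jumping) and electroshock protection (corneal electrodes at 2 and 5 h). ED50 by Thompson method.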

Mus musculus [2] = assay: Effect on pupil dilation was measured in mice upon oral administration; procedure, shortened: as §1
Mus musculus [3] = assay: Antidepressant activity by determining the decreased exploratory activity in mice upon oral administration
Procedure, shortened: (§2)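 Mice given test drug orally; 30 min later challenged with tetrabenazine (methanesulfonate) 32 mg/kg ip in 0.05 M KCl pH 2.0. Scored 1 h after test drug for exploratory activity and ptosis; ptosis antagonism = lid closure <50% in both eyes exactly 2 s after placing mouse facing observer. ED50 calculated by Thompson method.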

Mus musculus [4] = assay: The effect on 24-hour mortality in mice following oral administration
Mus musculus [5] = assay: Compound was tested for antidepressant activity by determining the reversal of tetrabenazine-induced ptosis upon oral administration; 0.9-3.3; procedure, shortened: as §2
Mus musculus [6] = assay: The effect on electroshock protection in mice following oral administration; procedure, shortened: as §1
Mus musculus [7] = assay: The effect on excitement was measured in mice following oral administration; procedure, shortened: as §1
Mus musculus [8] = assay: Compound was tested for antidepressant activity by determining the reversal of tetrabenazine-induced ptosis upon oral administration; 2.7-5.1; procedure, shortened: as §2
Mus musculus [9] = assay: Compound was tested for antidepressant activity by determining the decreased exploratory activity in mice upon oral administration; 7.9-16; procedure, shortened: as §2
Mus musculus [10] = assay: Antidepressant activity by determining the reversal of tetrabenazine-induced ptosis upon oral administration; procedure, shortened: as §2
Mus musculus [11] = assay: Compound was tested for antidepressant activity by determining the decreased exploratory activity in mice upon oral administration; 20-36; procedure, shortened: as §2
Mus musculus [12] = assay: Compound was tested for antidepressant activity by determining the reversal of tetrabenazine-induced ptosis upon oral administration; 3.0-73; procedure, shortened: as §2
Mus musculus [13] = assay: Compound was tested for antidepressant activity by determining the decreased exploratory activity in mice upon oral administration; procedure, shortened: as §2
Mus musculus [14] = assay: Compound was tested for antidepressant activity by determining the reversal of tetrabenazine-induced ptosis upon oral administration; 5.8-15.6; procedure, shortened: as §2
Mus musculus [15] = assay: Compound was tested for antidepressant activity by determining the decreased exploratory activity in mice upon oral administration; 39-238; procedure, shortened: as §2
Mus musculus [16] = assay: Compound was tested for antidepressant activity by determining the reversal of tetrabenazine-induced ptosis upon oral administration; 26-122; procedure, shortened: as §2
Mus musculus [17] = assay: Compound was tested for antidepressant activity by determining the reversal of tetrabenazine-induced ptosis upon oral administration; 37-170; procedure, shortened: as §2
Mus musculus [18] = assay: Compound was tested for antidepressant activity by determining the reversal of tetrabenazine-induced ptosis upon oral administration; 10-57; procedure, shortened: as §2
Mus musculus [19] = assay: Compound was tested for antidepressant activity by determining the decreased exploratory activity in mice upon oral administration; 22-53; procedure, shortened: as §2
Mus musculus [20] = assay: Compound was tested for antidepressant activity by determining the reversal of tetrabenazine-induced ptosis upon oral administration; 2.2-6.2; procedure, shortened: as §2
Mus musculus [21] = assay: Compound was tested for antidepressant activity by determining the decreased exploratory activity in mice upon oral administration; 9.2-17; procedure, shortened: as §2
Mus musculus [22] = assay: Compound was tested for antidepressant activity by determining the decreased exploratory activity in mice upon oral administration; 2.6-28; procedure, shortened: as §2
Mus musculus [23] = assay: Compound was tested for antidepressant activity by determining the reversal of tetrabenazine-induced ptosis upon oral administration; 48-203; procedure, shortened: as §2
Mus musculus [24] = assay: Compound was tested for antidepressant activity by determining the reversal of tetrabenazine-induced ptosis upon oral administration; 2.0-3.1; procedure, shortened: as §2
Mus musculus [25] = assay: Compound was tested for antidepressant activity by determining the decreased exploratory activity in mice upon oral administration; 4.2-9.7; procedure, shortened: as §2
Mus musculus [26] = assay: Compound was tested for antidepressant activity by determining the reversal of tetrabenazine-induced ptosis upon oral administration; 11-29; procedure, shortened: as §2
Mus musculus [27] = assay: compound was tested for antidepressant activity by determining the decreased exploratory activity in mice upon oral administration; […]
Procedure, shortened: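 Mice got the test drug, then 30 min later tetrabenazine (as methanesulfonate) 32 mg/kg ip, dissolved in 0.20 mL of 0.05 M KCl at pH 2.0. One hour after test drug (30 min after tetrabenazine), animals were scored for exploratory activity and ptosis. Reversal of the tetrabenazine-induced decrease in exploration was the read-out.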

Mus musculus [28] = assay: Compound was tested for antidepressant activity by determining the decreased exploratory activity in mice upon oral administration; 8-58; procedure, shortened: as §2
Mus musculus [29] = assay: Compound was tested for antidepressant activity by determining the reversal of tetrabenazine-induced ptosis upon oral administration; 6-20; procedure, shortened: as §2
Mus musculus [30] = assay: Compound was tested for antidepressant activity by determining the decreased exploratory activity in mice upon oral administration; 4.1-12; procedure, shortened: as §2
Mus musculus [31] = assay: Compound was tested for antidepressant activity by determining the reversal of tetrabenazine-induced ptosis upon oral administration; 0.8-2.6; procedure, shortened: as §2
Mus musculus [32] = assay: Compound was tested for antidepressant activity by determining the reversal of tetrabenazine-induced ptosis upon oral administration; 0.3-1.2; procedure, shortened: as §2
Mus musculus [33] = assay: Compound was tested for antidepressant activity by determining the decreased exploratory activity in mice upon oral administration; 1.2-5.5; procedure, shortened: as §2
Mus musculus [34] = assay: Compound was tested for antidepressant activity by determining the decreased exploratory activity in mice upon oral administration; 0.4-1.1; procedure, shortened: as §2
Mus musculus [35] = assay: Compound was tested for antidepressant activity by determining the reversal of tetrabenazine-induced ptosis upon oral administration; 0.17-0.37; procedure, shortened: as §2

| Structure (SMILES) | ED50 (Mus musculus [1]) [mg/kg] | ED50 (Mus musculus [2]) [mg/kg] | ED50 (Mus musculus [3]) [mg/kg] | ED50 (Mus musculus [4]) [mg/kg] | ED50 (Mus musculus [6]) [mg/kg] | ED50 (Mus musculus [7]) [mg/kg] | ED50 (Mus musculus [10]) [mg/kg] | further results |
| --- | --- | --- | --- | --- | --- | --- | --- | --- |
| CN(C)CCCN=C1c2ccccc2C2CC2c2ccccc21 (stereo not drawn) | 12 | 12 | > 81 | 200 | > 324 | > 324 | – | ED50 (Mus musculus [5]): 1.7 mg/kg |
| CN(C)CC/N=C1\c2ccccc2C2CC2c2ccc(Cl)cc21 (stereo not drawn) | 20 | 12 | – | 200 | 200 | 60 | – | ED50 (Mus musculus [8]): 3.7 mg/kg; ED50 (Mus musculus [9]): 11.2 mg/kg |
| CC(=O)N1Cc2ccccc2/C(=N\CCN(C)C)c2ccccc21 | 100 | 200 | > 125 | > 324 | > 324 | > 324 | > 125 | – |
| CN(C)CCCN=C(c1ccccc1)c1ccccc1 | 60 | > 324 | > 125 | 200 | > 324 | > 324 | > 125 | – |
| CN(C)CC/N=C1\c2ccccc2CSc2ccccc21 | 20 | 20 | – | 60 | > 324 | > 324 | – | ED50 (Mus musculus [11]): 27 mg/kg; ED50 (Mus musculus [12]): 47 mg/kg |
| CCN(CC)CCN=C1c2ccccc2CCc2ccccc21 | 20 | 36 | 36 | 60 | 200 | > 324 | > 125 | – |
| CN(C)CCCN=c1c2ccccc2ccc2ccccc12 | 20 | 7 | – | – | > 324 | 36 | – | ED50 (Mus musculus [13]): > 125 mg/kg; ED50 (Mus musculus [14]): 9.5 mg/kg |
| NCCCNC1c2ccccc2CCc2ccccc21 | 60 | 60 | – | 200 | > 324 | > 324 | > 125 | ED50 (Mus musculus [13]): > 125 mg/kg |
| CN(C)CCC/N=C1\c2ccccc2CN(C)c2ccccc21 | 200 | 100 | – | 20 | > 324 | > 324 | – | ED50 (Mus musculus [15]): 96 mg/kg; ED50 (Mus musculus [16]): 56 mg/kg |
| CN(C)CCN=C1c2ccccc2C(C)(C)c2ccccc21 | 36 | > 324 | > 125 | 200 | > 324 | > 324 | > 125 | – |
| c1ccc2c(c1)C(=NCCN1CCOCC1)c1ccccc1C1CC21 (stereo not drawn) | 200 | > 324 | > 125 | > 324 | > 324 | > 324 | – | ED50 (Mus musculus [17]): 79 mg/kg |
| c1ccc2c(c1)C(=NCCN1CCCC1)c1ccccc1C1CC21 (stereo not drawn) | 60 | 7 | > 125 | 300 | 200 | > 324 | > 125 | – |
| CN(C)CCCN=C1c2ccccc2CCc2ccccc21 | 60 | 20 | – | 36 | > 324 | > 324 | – | ED50 (Mus musculus [18]): 24 mg/kg; ED50 (Mus musculus [19]): 34 mg/kg |
| CN(C)CCN=C1c2ccccc2C2C(c3ccccc31)C2(F)F (stereo not drawn) | 60 | 200 | – | > 324 | 200 | > 324 | – | ED50 (Mus musculus [20]): 3.7 mg/kg; ED50 (Mus musculus [21]): 12.5 mg/kg |
| CN(C)CCN=C1c2ccccc2C2C(c3ccccc31)C2(Cl)Cl (stereo not drawn) | 200 | > 324 | > 125 | > 324 | > 324 | > 324 | > 125 | – |
| CN(C)CCCN=c1c2ccccc2oc2ccccc12 | 60 | > 324 | > 125 | 300 | > 324 | > 324 | > 125 | – |

| Structure (SMILES) | ED50 (Mus musculus [1]) [mg/kg] | ED50 (Mus musculus [2]) [mg/kg] | ED50 (Mus musculus [3]) [mg/kg] | ED50 (Mus musculus [4]) [mg/kg] | ED50 (Mus musculus [6]) [mg/kg] | ED50 (Mus musculus [7]) [mg/kg] | ED50 (Mus musculus [10]) [mg/kg] | further results |
| --- | --- | --- | --- | --- | --- | --- | --- | --- |
| CNCCN=C1c2ccccc2CCc2ccccc21 | 36 | 60 | – | 200 | > 324 | > 324 | < 5 | ED50 (Mus musculus [22]): 8.5 mg/kg |
| CN(C)CCC/N=C1\c2ccccc2CS(=O)(=O)c2ccccc21 | 200 | 20 | > 125 | 20 | > 324 | > 324 | > 125 | – |
| CN(C)CCC/N=C1\c2ccccc2CSc2ccccc21 | 60 | 60 | 81 | 60 | > 324 | > 324 | > 81 | – |
| CN(C)CCC/N=C1\c2ccccc2COc2ccccc21 | 20 | 20 | > 125 | 200 | > 324 | > 324 | – | ED50 (Mus musculus [23]): 99 mg/kg |
| CN(C)CCN=C1c2ccccc2C2C(Cl)C2c2ccccc21 (stereo not drawn) | 200 | 200 | > 125 | > 324 | > 324 | > 324 | > 125 | – |
| CN(C)CCN=c1c2ccccc2ccc2ccccc12 | 4 | 4 | – | 36 | > 324 | 7 | – | ED50 (Mus musculus [24]): 2.5 mg/kg; ED50 (Mus musculus [25]): 6.4 mg/kg |
| NCCN=C1c2ccccc2CCc2ccccc21 | 100 | 200 | – | 200 | 200 | > 324 | – | ED50 (Mus musculus [26]): 18 mg/kg; ED50 (Mus musculus [27]): 56 mg/kg |
| CN(C)CCN=c1c2ccccc2sc2ccccc12 | 60 | 36 | – | 300 | > 324 | > 324 | – | ED50 (Mus musculus [28]): 22 mg/kg; ED50 (Mus musculus [29]): 11 mg/kg |
| CN(C)CCN=C(c1ccccc1)c1ccccc1 | 36 | > 324 | > 81 | > 324 | > 200 | > 324 | > 81 | – |
| CCN(CC)CCN=C1c2ccccc2C2CC2c2ccccc21 (stereo not drawn) | 36 | 36 | – | 200 | 100 | > 324 | – | ED50 (Mus musculus [30]): 6.9 mg/kg; ED50 (Mus musculus [31]): 1.4 mg/kg |
| CNCCN=C1c2ccccc2C2CC2c2ccccc21 (stereo not drawn) | 36 | 60 | – | 300 | 300 | > 324 | – | ED50 (Mus musculus [32]): 0.6 mg/kg; ED50 (Mus musculus [33]): 2.6 mg/kg |
| CN(C)CCN=C1c2ccccc2C2CC2c2ccccc21 (stereo not drawn) | 20 | 20 | – | > 324 | > 324 | 60 | – | ED50 (Mus musculus [34]): 0.7 mg/kg; ED50 (Mus musculus [35]): 0.25 mg/kg |
| CCNCCN=C1c2ccccc2CCc2ccccc21 | 20 | 20 | > 125 | 36 | 60 | > 324 | > 125 | – |
| CN(C)CCNC1c2ccccc2CCc2ccccc21 | 20 | 20 | – | 200 | 60 | > 324 | > 125 | ED50 (Mus musculus [13]): > 125 mg/kg |
| CN(C)CCC=C1c2ccccc2COc2ccccc21 [DOXEPIN] | 23 | 56 | – | 232 | 62 | > 324 | 5.9 | ED50 (Mus musculus [13]): 27 mg/kg |
| CN(C)CCCN1c2ccccc2CCc2ccccc21 [IMIPRAMINE] | 62 | 198 | – | 305 | 209 | > 324 | 0.9 | ED50 (Mus musculus [13]): 2.2 mg/kg |

— ChEMBL document CHEMBL1121802, “Imine analogues of tricyclic antidepressants” (1981)
